# Assay outcomes: PubChem BioAssay, several laboratories
# The entries come from a sample that favours hits as a whole.
# UPR CHOP act: activators of apoptotic arm of unfolded protein response (CHOP); CHO-CHOP luciferase reporter, UPR activation, luminescence; percent of tunicamycin response over DMSO baseline; activation, % at 10 µM; actives 0.34% (n = 330,000);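 active = at 10 µM dose, activation of 40% or more, normalized to positive control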;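 note: 100% = tunicamycin at 10 µg/mL and 0% = DMSO alone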
#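 Dosing – one dose, 10 µM in 0.5% DMSO · System – CHO-CHOP cells, stable luciferase reporter of PERK-eIF2a-CHOP signalling · Input – 500 cells/well · Control set – tunicamycin 10 µg/mL final as positive, DMSO-only wells as negative · Timing – 6 h compound treatment, 37 °C · Measure – % activation vs tunicamycin · Technique – luminescence read with Steady-Glo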
# UPR XBP1 act: adaptive UPR (XBP1) activation; actives 0.33% (n = 330,000); activation, % at 20 µM; AID 463104; CHO-XBP1 luciferase reporter, IRE1-XBP1 UPR activation, luminescence; percent of tunicamycin response, DMSO as zero;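 active = versus positive control, 20 µM dose yields 30% or more activation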;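 note: 100% = tunicamycin at 10 µg/mL and 0% = DMSO only wells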
#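 Test system: CHO-XBP1 luciferase reporter cells | Buffer or medium: Serum-containing F12 medium, 10% FBS | Schedule: 6 h compound exposure at 37 °C, 5% CO2 | Detection: Steady-Glo luciferase glow luminescence, 10 min after reagent addition | Read-out basis: Activation, % of tunicamycin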
# CHOP inh: inhibitors of CHOP induction in ER stress response. inhibition, % at 10 µM. CHO-K1 CHOP-promoter luciferase, tunicamycin-induced, 15-18 h. actives 3.8% (n = 220,000);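 active = compounds that reduced the stress-induced luciferase reporter signal by more than about 70% of percent inhibition, limit read from the data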;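 note: 0% = tunicamycin plus vehicle and 100% = wells without tunicamycin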
# T cruzi inh: T. cruzi replication inhibition; T. cruzi beta-gal in NIH3T3, luminescence, 90 h; inhibition, % (no concentration beside the values); actives 1.4% (n = 300,000); AID 1885;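 active = mean inhibition across valid replicates above about 55%, limit read from the data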;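 note: signal also drops with host cell toxicity which is not excluded here; 0% = plate median of DMSO wells and 100% = zero luminescence signal; higher percent means less beta-gal luminescence so fewer parasites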
#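 System: mouse NIH/3T3 fibroblasts infected with β-gal-expressing T. cruzi Tulahuen C4 / Input: NIH/3T3 cells, 5,000 per well / Buffer or medium: Low-serum DMEM with 2% FBS / Probe or stimulus: 5000 reporter trypomastigotes per well / Schedule: ≥90 h infection period, 3 h prior cell attachment / Measured by: GalScreen luminescence, 60 min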
# Dynein cargo inh: blocks dynein driven cargo transport along microtubules; actives 0.47% (n = 220,000); 3617.4 mouse cells, GR-EGFP nuclear translocation imaging; test concentration mostly 20 µM; stimulated with dexamethasone, 1 µM; hits give low values; z-score, hits read low; AID 1381;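 active = plate z-score of nuclear minus cytoplasmic receptor signal below a set negative limit, without overly bright fluorescence or cell loss, cut at about -3.5 in these data, passing the limit was not always enough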;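 note: z-score of nuclear minus cytoplasmic ring GR-EGFP intensity difference per well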
#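 Medium: Induction medium lacking tetracycline, stripped serum | Probe or stimulus: 1.0 µM final dexamethasone stimulus | Schedule: 48 h induction, then 1 h compound, then 30 min agonist, 37 °C | Signal: Automated 10x imaging of fixed Hoechst-stained cells | Evaluation: Per-cell GR-EGFP intensity, nucleus versus surrounding cytoplasmic ring, well-averaged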
# Lmaj promast: Leishmania major promastigote growth inhibition. Leishmania major promastigotes, resazurin fluorescence viability. inhibition, % at 10 µM. actives 9% (n = 200,000); in the data active = inhibition above about 50%;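 note: promastigotes grown with compound for 44 hours at 28 °C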
# * hit, by the source's call; x = no result shown.
SMILES,UPR CHOP act,UPR XBP1 act,CHOP inh,T cruzi inh,Dynein cargo inh,Lmaj promast
COc1ccc(/C=N/NC(=S)Nc2ccccc2)cc1COc1ccc(F)cc1F,3,-3,8,12,-0.27,55*
CCOC(=O)c1sc2nc3c(SCCC(=O)O)cc(C(=O)c4cc(OC)ccc4O)cn3c(=O)c2c1C,x,x,102*,5,0.42,-12
COc1ccc(C)cc1NC(=O)c1cccc(-c2ccc(OC(C)=O)cc2)c1,5,-3,x,16,x,x
CC(C)(C)NC(=O)CSc1nnc(-c2ccccc2)c(-c2ccccc2)n1,2,-6,x,5,x,x
CC1(C)CC(NNCCC#N)=CC(=[N+]2CCCC2)C1,-1,1,-17,30,0.77,0
CC(C)(C)OC(=O)[C@H](Cc1ccccc1)NC(=O)c1nc[nH]c1C(=O)N[C@@H](Cc1ccccc1)C(=O)OC(C)(C)C,2,18,31,40,-0.56,x
C=CC[n+]1ccc(/C=C2\C=Cc3cc(C)ccc3N2CC)c2ccccc21,x,x,75*,x,-1,100*
CCO[C@H]1OC(C(=O)N2CCN(Cc3ccc4c(c3)OCO4)CC2)=C[C@@H](c2csc3ccccc23)[C@@H]1CCCO,2,-2,26,17,-1.3,74*
CC(=O)c1c(C)[nH]c(C(=O)OCC(=O)Nc2cccc(S(=O)(=O)N3CCCC3)c2)c1C,4,0,39,-18,1.4,-3
Cc1cccc(C(=O)N2CCCC(N3CCN(c4ccc(F)cc4)CC3)C2)n1 (configuration not stated),-1,-3,x,6,x,x
COc1ccc(-n2c(N3CCN(C)CC3)nc3sc4c(c3c2=O)CCCCC4)cc1,-1,3,26,52,-0.00027,100*
Cc1cc(-c2ccc(C(C)C)c(S(=O)(=O)Nc3cc(C)on3)c2)on1,3,-1,x,-16,x,x
CC1CCCCC1NC(=O)/C(C#N)=C/c1ccc(OCC(N)=O)cc1 (configuration not stated),3,-1,-13,9,-1.2,64*
COc1cccc(CNCC(=O)NC(=O)NC2CCCC2)c1,1,0,x,x,x,x
Cc1ccccc1-n1cnc2c(sc3nc(N4CCOCC4)c4c(c32)CCCC4)c1=O,0,20,24,71*,0.55,x
COc1ccc(N2CCc3c(C)nc4c(OC)cc(OC)cc4c32)cc1,-1,-3,5,73*,-0.64,100*
O=C(Oc1ccc(Oc2ccccc2)cc1)N1CCC(O)CC1,5,3,x,-6,x,x
Cc1ccc(C(=O)CC(=O)COc2ccc(Cl)cc2C)cc1,-1,-2,33,13,0.43,91*
CCOC(=O)C1CCN(Cc2ccc(F)c(F)c2)CC1,-2,-4,40,-3,-0.73,80*
COc1ccc(OC)c(N=c2oc3c(OC)cccc3cc2C(=O)NCc2ccco2)c1,3,1,x,3,x,x
COc1cccc(CN2CCN(C3CCN(c4ccccc4C)CC3)CC2CCO)c1 (configuration not stated),-2,-2,31,43,-0.46,92*
CCCC(=O)Nc1ccccc1-c1nnn(CC(=O)Nc2ccc(OCC)cc2)n1,-1,-2,80*,-3,0.95,13
N=c1c2c(n(Cc3ccc([N+](=O)[O-])cc3)c3c1CCC3)CCCC2,3,5,11,40,-0.23,64*
Cc1ccc(Cn2nnnc2CN2CCC(c3nc4ccc(Cl)cc4[nH]3)CC2)cc1,0,-2,-7,-17,-1.9,55*
CSc1nsc(SCC(=O)Nc2cccc(NC(C)=O)c2)n1,2,5,x,-7,x,x
Clc1ccccc1N1CCN(Cc2c[nH]c3ccccc23)CC1,1,3,x,74*,x,x
Cc1ccc(NC(=O)Nc2ccc3c(c2)CCC3)cc1C,2,-1,x,0,x,x
